Results: ChEMBL document CHEMBL3352407, “Griseorhodins D-F, neuroactive intermediates and end products of post-PKS tailoring modification in Griseorhodin biosynthesis” (J Nat Prod, 2014)
Active and inactive are the calls of the source.

Legend:
[1] = molecular target: Muscarinic acetylcholine receptor M2 (Homo sapiens) (UniProt P08172); experiment: Binding affinity to human M2 receptor expressed in CHO cells at 10 uM after 90 mins by microbeta counting analysis; format: cell-based
In short: (§1)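 Primary radioligand displacement screen, run by PDSP/NIMH. Receptor panel includes muscarinic M1–M5. Activity threshold 10 μM. Targets with significant binding went on to secondary Ki assays.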

[2] = molecular target: GABA-A receptor; anion channel (Homo sapiens) (UniProt P14867+P47870+P18507+P28472+P48169+Q99928+Q9UN88+P34903+O00591+O14764+Q8N1C3+P18505+P78334+P47869+P31644+Q16445); experiment: Displacement of [3H]Muscimol from rat GABAA receptor at 10 uM after 90 mins by microbeta counting analysis; format: protein-complex assay; conditions: target entry is the homologue from another species; in short: as §1
[3] = molecular target: Sigma non-opioid intracellular receptor 1 (Rattus norvegicus) (UniProt Q9R0C9); experiment: Displacement of [3H]pentazocine from rat sigma1 receptor at 10 uM after 90 mins by microbeta counting analysis; in short: as §1
Chain of Sigma non-opioid intracellular receptor 1 (Rattus norvegicus) (Q9R0C9 whole entry): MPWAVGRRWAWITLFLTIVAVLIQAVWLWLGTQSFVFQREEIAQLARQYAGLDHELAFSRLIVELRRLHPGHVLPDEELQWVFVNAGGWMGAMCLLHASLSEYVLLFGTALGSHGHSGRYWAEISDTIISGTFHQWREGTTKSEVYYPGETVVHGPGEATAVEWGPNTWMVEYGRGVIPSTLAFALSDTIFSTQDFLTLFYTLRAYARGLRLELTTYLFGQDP

[4] = molecular target: Sodium-dependent serotonin transporter (Homo sapiens) (UniProt P31645); experiment: Displacement of [3H]citalopram from SERT (unknown origin) expressed in HEK cells at 10 uM after 90 mins by microbeta counting analysis; format: cell-based; conditions: HEK293; in short: as §1
[5] = molecular target: 5-hydroxytryptamine receptor 1B (Homo sapiens) (UniProt P28222); experiment: Displacement of [3H]5-CT from human serotonin 5-HT1B receptor expressed in HEK cells at 10 uM after 90 mins by microbeta counting analysis; format: cell-based; conditions: HEK293; in short: as §1
[6] = molecular target: Alpha-2C adrenergic receptor (Homo sapiens) (UniProt P18825); experiment: Displacement of [3H]rauwolscine from adrenergic alpha2C receptor (unknown origin) expressed in MDCK cells at 10 uM after 90 mins by microbeta counting analysis; format: cell-based; in short: as §1
[7] = molecular target: Sodium-dependent noradrenaline transporter (Homo sapiens) (UniProt P23975); experiment: Displacement of [3H]nisoxetine from NET (unknown origin) expressed in HEK cells at 10 uM after 90 mins by microbeta counting analysis; format: cell-based; conditions: HEK293; in short: as §1
Rattus norvegicus [8] = organism: Rattus norvegicus; experiment: Displacement of [3H]DTG from rat sigma2 receptor at 10 uM after 90 mins by microbeta counting analysis; in short: as §1
[9] = molecular target: Alpha-1B adrenergic receptor (Homo sapiens) (UniProt P35368); experiment: Displacement of [3H]prazosin from adrenergic alpha1B receptor (unknown origin) expressed in HEKT cells at 10 uM after 90 mins by microbeta counting analysis; format: cell-based; in short: as §1
[10] = molecular target: Delta-type opioid receptor (Homo sapiens) (UniProt P41143); experiment: Displacement of [3H]DADLE from delta opioid receptor (unknown origin) expressed in HEK cells at 10 uM after 90 mins by microbeta counting analysis; format: cell-based; conditions: HEK293; in short: as §1
[11] = molecular target: Alpha-1A adrenergic receptor (Homo sapiens) (UniProt P35348); experiment: Displacement of [3H]prazosin from adrenergic alpha1A receptor (unknown origin) at 10 uM after 90 mins by microbeta counting analysis; in short: as §1
[12] = molecular target: 5-hydroxytryptamine receptor 1D (Homo sapiens) (UniProt P28221); experiment: Displacement of [3H]5-CT from human serotonin 5-HT1D receptor expressed in HEKT cells at 10 uM after 90 mins by microbeta counting analysis; format: cell-based; in short: as §1
[13] = molecular target: 5-hydroxytryptamine receptor 2C (Homo sapiens) (UniProt P28335); experiment: Displacement of [3H]Mesulergine from human serotonin 5-HT2C receptor expressed in Flp-IN HEK cells at 10 uM after 90 mins by microbeta counting analysis; format: cell-based; conditions: HEK293; in short: as §1
[14] = molecular target: Beta-3 adrenergic receptor (Homo sapiens) (UniProt P13945); experiment: Binding affinity to human adrenergic beta3 receptor expressed in HEK Flp-In cells at 10 uM after 90 mins by microbeta counting analysis; format: cell-based; conditions: HEK293; in short: as §1
[15] = molecular target: Sodium-dependent dopamine transporter (Homo sapiens) (UniProt Q01959); experiment: Displacement of [3H]WIN35428 from human DAT expressed in HEK cells at 10 uM after 90 mins by microbeta counting analysis; format: cell-based; conditions: HEK293
[16] = molecular target: Beta-1 adrenergic receptor (Homo sapiens) (UniProt P08588); experiment: Binding affinity to human adrenergic beta1 receptor expressed in CHO Flp-In cells at 10 uM after 90 mins by microbeta counting analysis; format: cell-based; in short: as §1
Chain of Beta-1 adrenergic receptor (Homo sapiens) (P08588 whole entry, looked up): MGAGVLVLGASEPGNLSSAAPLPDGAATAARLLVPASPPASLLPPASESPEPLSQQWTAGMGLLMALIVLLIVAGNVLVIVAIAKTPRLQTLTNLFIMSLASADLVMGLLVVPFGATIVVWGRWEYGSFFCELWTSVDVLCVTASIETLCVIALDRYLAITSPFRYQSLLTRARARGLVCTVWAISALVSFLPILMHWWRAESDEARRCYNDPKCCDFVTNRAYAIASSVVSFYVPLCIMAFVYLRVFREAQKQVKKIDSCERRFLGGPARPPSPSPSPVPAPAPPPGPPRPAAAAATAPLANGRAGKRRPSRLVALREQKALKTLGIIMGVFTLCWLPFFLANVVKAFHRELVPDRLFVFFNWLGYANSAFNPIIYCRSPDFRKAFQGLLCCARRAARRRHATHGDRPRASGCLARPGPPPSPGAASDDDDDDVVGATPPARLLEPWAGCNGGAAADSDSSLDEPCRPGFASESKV

[17] = molecular target: Muscarinic acetylcholine receptor M5 (Homo sapiens) (UniProt P08912); experiment: Binding affinity to human M5 receptor expressed in CHO cells at 10 uM after 90 mins by microbeta counting analysis; format: cell-based; in short: as §1
Chain of Muscarinic acetylcholine receptor M5 (Homo sapiens) (P08912 whole entry): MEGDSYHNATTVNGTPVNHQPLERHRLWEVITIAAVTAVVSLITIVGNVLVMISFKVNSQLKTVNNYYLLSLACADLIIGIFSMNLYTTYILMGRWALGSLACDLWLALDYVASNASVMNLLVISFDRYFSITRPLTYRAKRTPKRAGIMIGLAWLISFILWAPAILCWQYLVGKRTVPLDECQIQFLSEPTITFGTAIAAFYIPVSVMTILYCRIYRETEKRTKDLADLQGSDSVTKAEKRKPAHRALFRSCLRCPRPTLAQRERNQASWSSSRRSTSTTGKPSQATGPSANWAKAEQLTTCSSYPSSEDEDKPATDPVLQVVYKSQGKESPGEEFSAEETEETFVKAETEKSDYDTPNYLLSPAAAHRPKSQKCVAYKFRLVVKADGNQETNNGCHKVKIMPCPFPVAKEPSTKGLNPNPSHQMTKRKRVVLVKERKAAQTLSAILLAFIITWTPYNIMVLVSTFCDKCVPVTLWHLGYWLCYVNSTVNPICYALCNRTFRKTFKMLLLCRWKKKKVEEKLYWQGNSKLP

[18] = molecular target: Histamine H1 receptor (Homo sapiens) (UniProt P35367); experiment: Displacement of [3H]pyrilamine from human H1 histamine receptor expressed in HEK cells at 10 uM after 90 mins by microbeta counting analysis; format: cell-based; conditions: HEK293; in short: as §1
[19] = molecular target: 5-hydroxytryptamine receptor 5A (Homo sapiens) (UniProt P47898); experiment: Displacement of [3H]LSD from human serotonin 5-HT5A receptor expressed in Flp-In CHO cells at 10 uM after 90 mins by microbeta counting analysis; format: cell-based; in short: as §1
Chain of 5-hydroxytryptamine receptor 5A (Homo sapiens) (P47898 whole entry): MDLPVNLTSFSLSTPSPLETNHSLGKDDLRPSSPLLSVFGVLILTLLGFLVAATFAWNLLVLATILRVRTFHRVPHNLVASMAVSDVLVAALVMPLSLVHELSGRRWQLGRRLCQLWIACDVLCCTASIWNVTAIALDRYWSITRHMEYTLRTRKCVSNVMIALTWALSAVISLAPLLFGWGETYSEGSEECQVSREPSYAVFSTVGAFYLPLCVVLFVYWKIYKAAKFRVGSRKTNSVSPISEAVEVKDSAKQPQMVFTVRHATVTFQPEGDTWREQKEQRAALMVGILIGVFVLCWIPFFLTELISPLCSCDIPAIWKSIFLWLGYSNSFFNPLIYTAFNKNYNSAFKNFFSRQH

[20] = molecular target: 5-hydroxytryptamine receptor 3A (Homo sapiens) (UniProt P46098); experiment: Displacement of [3H]GR65630 from human serotonin 5-HT3 receptor expressed in HEKT cells at 10 uM after 90 mins by microbeta counting analysis; format: cell-based; in short: as §1
[21] = molecular target: Muscarinic acetylcholine receptor M4 (Homo sapiens) (UniProt P08173); experiment: Binding affinity to human M4 receptor expressed in CHO cells at 10 uM after 90 mins by microbeta counting analysis; format: cell-based; in short: as §1
Rattus norvegicus [22] = organism: Rattus norvegicus; experiment: Binding affinity to rat GABAB receptor at 10 uM after 90 mins by microbeta counting analysis; in short: as §1
[23] = molecular target: 5-hydroxytryptamine receptor 4 (Homo sapiens) (UniProt Q13639); experiment: Displacement of [3H]GR113808 from human serotonin 5-HT4 receptor at 10 uM after 90 mins by microbeta counting analysis; in short: as §1
[24] = molecular target: Histamine H2 receptor (Homo sapiens) (UniProt P25021); experiment: Binding affinity to human H2 histamine receptor expressed in HEK cells at 10 uM after 90 mins by microbeta counting analysis; format: cell-based; conditions: HEK293; in short: as §1
[25] = molecular target: Beta-2 adrenergic receptor (Homo sapiens) (UniProt P07550); experiment: Displacement of [3H]CGP12177 from human adrenergic beta2 receptor expressed in HEK Flp-In cells at 10 uM after 90 mins by microbeta counting analysis; format: cell-based; conditions: HEK293; in short: as §1
[26] = molecular target: D(1B) dopamine receptor (Homo sapiens) (UniProt P21918); experiment: Displacement of [3H]SCH23390 from human dopamine D5 receptor expressed in HEKT cells at 10 uM after 90 mins by microbeta counting analysis; format: cell-based; in short: as §1
[27] = molecular target: Mu-type opioid receptor (Homo sapiens) (UniProt P35372); experiment: Displacement of [3H]DAMGO from mu opioid receptor (unknown origin) expressed in HEK cells at 10 uM after 90 mins by microbeta counting analysis; format: cell-based; conditions: HEK293; in short: as §1
Chain of Mu-type opioid receptor (Homo sapiens) (P35372 whole entry): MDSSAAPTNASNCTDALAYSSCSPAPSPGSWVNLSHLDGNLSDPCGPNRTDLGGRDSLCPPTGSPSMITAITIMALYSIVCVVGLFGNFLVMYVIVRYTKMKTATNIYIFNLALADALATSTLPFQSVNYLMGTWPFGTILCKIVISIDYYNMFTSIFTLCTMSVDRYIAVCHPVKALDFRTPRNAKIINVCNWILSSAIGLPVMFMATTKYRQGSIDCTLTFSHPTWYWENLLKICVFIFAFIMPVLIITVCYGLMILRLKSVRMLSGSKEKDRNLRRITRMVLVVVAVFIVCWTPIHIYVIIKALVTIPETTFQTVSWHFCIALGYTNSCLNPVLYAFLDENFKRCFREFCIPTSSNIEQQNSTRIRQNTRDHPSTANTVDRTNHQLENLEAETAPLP

[28] = molecular target: D(4) dopamine receptor (Homo sapiens) (UniProt P21917); experiment: Displacement of [3H]N-methylspiperone from human dopamine D4 receptor at 10 uM after 90 mins by microbeta counting analysis; in short: as §1
[29] = molecular target: Alpha-2B adrenergic receptor (Homo sapiens) (UniProt P18089); experiment: Displacement of [3H]rauwolscine from adrenergic alpha2B receptor (unknown origin) expressed in HEKT cells at 10 uM after 90 mins by microbeta counting analysis; format: cell-based; in short: as §1
Chain of Alpha-2B adrenergic receptor (Homo sapiens) (P18089 whole entry): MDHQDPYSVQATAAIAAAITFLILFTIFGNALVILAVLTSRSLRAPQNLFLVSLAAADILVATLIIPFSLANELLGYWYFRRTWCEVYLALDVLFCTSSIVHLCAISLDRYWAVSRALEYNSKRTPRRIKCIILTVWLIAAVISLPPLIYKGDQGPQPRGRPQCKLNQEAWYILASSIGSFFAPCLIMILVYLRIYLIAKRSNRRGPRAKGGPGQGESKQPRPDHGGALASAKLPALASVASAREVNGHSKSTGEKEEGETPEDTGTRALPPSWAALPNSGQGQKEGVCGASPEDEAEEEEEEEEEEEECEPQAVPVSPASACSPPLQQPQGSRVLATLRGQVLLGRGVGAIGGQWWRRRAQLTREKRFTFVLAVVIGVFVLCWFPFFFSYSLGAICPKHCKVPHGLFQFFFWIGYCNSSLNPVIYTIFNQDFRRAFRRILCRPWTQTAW

[30] = molecular target: Histamine H4 receptor (Homo sapiens) (UniProt Q9H3N8); experiment: Displacement of [3H]histamine from human H4 histamine receptor expressed in HEK cells at 10 uM after 90 mins by microbeta counting analysis; format: cell-based; conditions: HEK293; in short: as §1
[31] = molecular target: Histamine H3 receptor (Homo sapiens) (UniProt Q9Y5N1); experiment: Displacement of [3H]alpha-methylhistamine from human H3 histamine receptor expressed in HEK cells at 10 uM after 90 mins by microbeta counting analysis; format: cell-based; conditions: HEK293; in short: as §1
[32] = molecular target: 5-hydroxytryptamine receptor 2A (Homo sapiens) (UniProt P28223); experiment: Displacement of [3H]ketanserin from human serotonin 5-HT2A receptor expressed in HEKT cells at 10 uM after 90 mins by microbeta counting analysis; format: cell-based; in short: as §1
Chain of 5-hydroxytryptamine receptor 2A (Homo sapiens) (P28223 whole entry): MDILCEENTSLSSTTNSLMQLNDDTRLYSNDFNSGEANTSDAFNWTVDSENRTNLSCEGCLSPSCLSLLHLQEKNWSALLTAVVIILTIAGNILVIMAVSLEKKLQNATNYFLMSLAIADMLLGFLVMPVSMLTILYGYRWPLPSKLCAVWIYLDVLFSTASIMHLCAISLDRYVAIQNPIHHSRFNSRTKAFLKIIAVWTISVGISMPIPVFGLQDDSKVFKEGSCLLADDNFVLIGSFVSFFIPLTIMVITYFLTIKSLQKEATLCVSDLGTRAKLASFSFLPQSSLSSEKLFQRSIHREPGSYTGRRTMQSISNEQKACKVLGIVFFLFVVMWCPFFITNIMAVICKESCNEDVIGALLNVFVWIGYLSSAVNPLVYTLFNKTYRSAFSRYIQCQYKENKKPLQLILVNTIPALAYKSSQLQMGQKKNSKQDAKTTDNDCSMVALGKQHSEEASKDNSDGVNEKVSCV

[33] = molecular target: D(1A) dopamine receptor (Homo sapiens) (UniProt P21728); experiment: Displacement of [3H]SCH23390 from human dopamine D1 receptor expressed in HEKT cells at 10 uM after 90 mins by microbeta counting analysis; format: cell-based; in short: as §1
DRG neuron = experiment: Increase in Ca2+ uptake in mouse DRG neurons at 20 ug/ml by Fura-2 dye-based fluorescence microscopy; format: functional
In short: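 Mouse DRG cells plated in medium with additives and loaded with the Ca2+ dye Fura-2 AM. Compound applied directly at 20 μg/mL. Read-out is the fraction of cells showing a rise in Ca2+ concentration.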

[34] = molecular target: Alpha-2A adrenergic receptor (Homo sapiens) (UniProt P08913); experiment: Displacement of [3H]rauwolscine from adrenergic alpha2A receptor (unknown origin) expressed in MDCK cells at 10 uM after 90 mins by microbeta counting analysis; format: cell-based; in short: as §1
[35] = molecular target: Alpha-1D adrenergic receptor (Homo sapiens) (UniProt P25100); experiment: Displacement of [3H]prazosin from adrenergic alpha1D receptor (unknown origin) at 10 uM after 90 mins by microbeta counting analysis; in short: as §1
[36] = molecular target: 5-hydroxytryptamine receptor 1E (Homo sapiens) (UniProt P28566); experiment: Displacement of [3H]5-HT from human serotonin 5-HT1E receptor expressed in HEK cells at 10 uM after 90 mins by microbeta counting analysis; format: cell-based; conditions: HEK293; in short: as §1
Chain of 5-hydroxytryptamine receptor 1E (Homo sapiens) (P28566 whole entry): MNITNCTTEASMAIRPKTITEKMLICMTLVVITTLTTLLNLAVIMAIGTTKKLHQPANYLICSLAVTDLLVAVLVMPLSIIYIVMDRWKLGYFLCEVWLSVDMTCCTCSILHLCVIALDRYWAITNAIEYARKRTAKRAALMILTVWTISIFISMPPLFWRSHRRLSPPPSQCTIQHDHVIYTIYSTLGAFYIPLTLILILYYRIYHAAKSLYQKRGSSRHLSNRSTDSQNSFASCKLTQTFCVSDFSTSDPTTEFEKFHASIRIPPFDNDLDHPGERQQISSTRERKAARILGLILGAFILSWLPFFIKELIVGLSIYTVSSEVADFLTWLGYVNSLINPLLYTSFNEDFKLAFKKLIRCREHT

[37] = molecular target: Voltage-gated L-type calcium channel (Rattus norvegicus, UniProt P22002+Q02485+P27732); experiment: Binding affinity to rat calcium channel at 10 uM after 90 mins by microbeta counting analysis; conditions: 1.5 h; in short: as §1
[38] = molecular target: 5-hydroxytryptamine receptor 1A (Homo sapiens) (UniProt P08908); experiment: Displacement of [3H]Way100635 from human serotonin 5-HT1A receptor expressed in CHO cells at 10 uM after 90 mins by microbeta counting analysis; format: cell-based; in short: as §1
Chain of 5-hydroxytryptamine receptor 1A (Homo sapiens) (P08908 whole entry): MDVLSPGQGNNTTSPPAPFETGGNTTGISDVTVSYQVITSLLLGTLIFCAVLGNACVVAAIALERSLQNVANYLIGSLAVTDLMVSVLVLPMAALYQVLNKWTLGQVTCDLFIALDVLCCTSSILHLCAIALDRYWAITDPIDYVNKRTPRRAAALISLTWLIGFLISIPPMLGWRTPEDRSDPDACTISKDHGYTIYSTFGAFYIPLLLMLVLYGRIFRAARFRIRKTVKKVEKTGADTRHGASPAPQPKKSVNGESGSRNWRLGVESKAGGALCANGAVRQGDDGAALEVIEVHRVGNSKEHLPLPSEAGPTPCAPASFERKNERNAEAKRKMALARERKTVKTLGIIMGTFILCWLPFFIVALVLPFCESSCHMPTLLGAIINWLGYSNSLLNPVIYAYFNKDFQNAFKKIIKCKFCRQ

[39] = molecular target: D(3) dopamine receptor (Rattus norvegicus) (UniProt P19020); experiment: Displacement of [3H]N-methylspiperone from rat dopamine D3 receptor expressed in HEKT cells at 10 uM after 90 mins by microbeta counting analysis; format: cell-based; in short: as §1
[40] = molecular target: 5-hydroxytryptamine receptor 2B (Homo sapiens) (UniProt P41595); experiment: Displacement of [3H]LSD from human serotonin 5-HT2B receptor expressed in HEK cells at 10 uM after 90 mins by microbeta counting analysis; format: cell-based; conditions: HEK293; in short: as §1
Chain of 5-hydroxytryptamine receptor 2B (Homo sapiens) (P41595 whole entry): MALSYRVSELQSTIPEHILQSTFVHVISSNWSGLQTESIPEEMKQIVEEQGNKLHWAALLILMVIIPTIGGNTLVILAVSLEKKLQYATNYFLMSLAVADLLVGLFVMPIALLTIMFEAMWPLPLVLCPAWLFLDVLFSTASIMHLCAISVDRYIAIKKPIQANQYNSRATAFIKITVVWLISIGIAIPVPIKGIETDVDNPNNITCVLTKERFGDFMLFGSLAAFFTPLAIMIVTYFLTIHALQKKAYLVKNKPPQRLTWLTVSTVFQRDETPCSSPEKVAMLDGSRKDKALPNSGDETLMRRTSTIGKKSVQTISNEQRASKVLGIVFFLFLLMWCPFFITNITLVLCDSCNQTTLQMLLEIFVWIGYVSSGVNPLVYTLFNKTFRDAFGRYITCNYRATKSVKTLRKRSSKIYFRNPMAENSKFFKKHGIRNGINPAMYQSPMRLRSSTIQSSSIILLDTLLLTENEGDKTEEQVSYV

[41] = molecular target: 5-hydroxytryptamine receptor 6 (Homo sapiens) (UniProt P50406); experiment: Displacement of [3H]LSD from human serotonin 5-HT6 receptor expressed in HEK cells at 10 uM after 90 mins by microbeta counting analysis; format: cell-based; conditions: HEK293; in short: as §1
[42] = molecular target: D(2) dopamine receptor (Homo sapiens) (UniProt P14416); experiment: Displacement of [3H]N-methylspiperone from human dopamine D2 receptor at 10 uM after 90 mins by microbeta counting analysis; in short: as §1
[43] = molecular target: Muscarinic acetylcholine receptor M3 (Homo sapiens) (UniProt P20309); experiment: Binding affinity to human M3 receptor expressed in CHO Flp-In cells at 10 uM after 90 mins by microbeta counting analysis; format: cell-based; in short: as §1
Chain of Muscarinic acetylcholine receptor M3 (Homo sapiens) (P20309 whole entry, looked up): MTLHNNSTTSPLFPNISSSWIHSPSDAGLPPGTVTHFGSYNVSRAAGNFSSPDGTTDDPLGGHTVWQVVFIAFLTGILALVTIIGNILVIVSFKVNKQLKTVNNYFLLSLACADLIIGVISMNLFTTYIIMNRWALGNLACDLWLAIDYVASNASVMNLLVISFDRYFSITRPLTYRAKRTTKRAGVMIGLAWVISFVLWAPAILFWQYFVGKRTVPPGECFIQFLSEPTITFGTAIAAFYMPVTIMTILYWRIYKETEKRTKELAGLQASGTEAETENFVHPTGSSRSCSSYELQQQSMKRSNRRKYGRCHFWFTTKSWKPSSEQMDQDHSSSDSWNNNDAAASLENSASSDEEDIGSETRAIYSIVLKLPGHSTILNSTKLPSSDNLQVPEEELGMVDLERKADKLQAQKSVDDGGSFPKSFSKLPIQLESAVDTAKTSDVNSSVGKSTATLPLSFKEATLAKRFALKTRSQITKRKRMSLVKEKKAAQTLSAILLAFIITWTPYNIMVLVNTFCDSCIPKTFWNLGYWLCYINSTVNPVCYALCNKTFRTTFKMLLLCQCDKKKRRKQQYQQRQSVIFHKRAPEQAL

[44] = molecular target: Kappa-type opioid receptor (Homo sapiens) (UniProt P41145); experiment: Displacement of [3H]U69593 from kappa opioid receptor (unknown origin) expressed in HEK cells at 10 uM after 90 mins by microbeta counting analysis; format: cell-based; conditions: HEK293; in short: as §1
[45] = molecular target: Muscarinic acetylcholine receptor M1 (Homo sapiens) (UniProt P11229); experiment: Binding affinity to human M1 receptor expressed in CHO cells at 10 uM after 90 mins by microbeta counting analysis; format: cell-based; in short: as §1
[46] = molecular target: 5-hydroxytryptamine receptor 7 (Homo sapiens) (UniProt P34969); experiment: Displacement of [3H]LSD from human serotonin 5-HT7 receptor expressed in HEK cells at 10 uM after 90 mins by microbeta counting analysis; format: cell-based; conditions: HEK293; in short: as §1

COC(=O)CCc1cc2cc(C)oc(=O)c2c(O)c1O
Activity [1]: inactive
Activity [2]: inactive
Activity [3]: inactive
Activity [4]: inactive
Activity [5]: inactive
Activity [6]: inactive
Activity [7]: inactive
Activity (Rattus norvegicus [8]): inactive
Activity [9]: inactive
Activity [10]: inactive
Activity [11]: inactive
Activity [12]: inactive
Activity [13]: inactive
Activity [14]: inactive
Activity [15]: inactive
Activity [16]: inactive
Activity [17]: inactive
Activity [18]: inactive
Activity [19]: inactive
Activity [20]: inactive
Activity [21]: inactive
Activity (Rattus norvegicus [22]): inactive
Activity [23]: inactive
Activity [24]: inactive
Activity [25]: inactive
Activity [26]: inactive
Activity [27]: inactive
Activity [28]: inactive
Activity [29]: inactive
Activity [30]: inactive
Activity [31]: inactive
Activity [32]: inactive
Activity [33]: inactive
Activity (DRG neuron): Active
Activity [34]: inactive
Activity [35]: inactive
Activity [36]: inactive
Activity [37]: Not Active
Activity [38]: inactive
Activity [39]: inactive
Activity [40]: inactive
Activity [41]: inactive
Activity [42]: inactive
Activity [43]: inactive
Activity [44]: inactive
Activity [45]: inactive
Activity [46]: inactive
